One test concerns NCI-H187. Briefly: Cytotoxicity against human NCI-H187 cells by SRB assay. The test is classed as functional, cell-based.
In a further test the test system is KB. As to the kind of experiment: Cytotoxicity against human KB cells by SRB assay. The test is classed as functional, cell-based. A general note: In SRB staining, fixed cells bind dye roughly in proportion to their protein.
The next test relates to MCF7. As to the kind of experiment: Cytotoxicity against human MCF7 cells by SRB assay. The test is classed as functional, cell-based.
The next test concerns Vero. As to the kind of experiment: Cytotoxicity against african green monkey Vero cells by SRB assay. The format is cell-based. As to conditions: Chlorocebus sabaeus.
For a further test, the system named is Plasmodium falciparum. Briefly: Antiplasmodial activity against multidrug-resistant Plasmodium falciparum K1 assessed as [G-3H]hypoxanthine uptake after 24 hrs by scintillation counting. The format is functional, organism-based. The conditions noted are these: K1, 24 h. In outline:
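Microculture radioisotope technique on the multidrug-resistant K1 strain of P. falciparum; activity reported in µg/mL.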

For test [1], the system named is Radical scavenging activity. Briefly: Antioxidant activity assessed as DPPH radical scavenging activity. The format is functional. In outline:
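DPPH radical-scavenging test run per a published method. Activity is expressed in µg/mL, and a positive control substance was included.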
Background: Loss of DPPH colour is used to gauge radical scavenging.

Values after ≈ are worked out from the molar mass of the structure shown.

Here are results for eight compounds from ChEMBL document CHEMBL1154303, “Cytotoxic and antiplasmodial compounds from the roots of Strophioblachia fimbricalyx” (J Nat Prod, 2009).

On to `COC1=Cc2c(cc(O)c3cc(C)c(OC)cc23)C(C)(C)C1=O`, for which the IC50 (commonly the concentration needed to halve the response being measured) is 0.8 µg/mL (≈ 2.56 µM) with NCI-H187; 0.8 µg/mL (≈ 2.56 µM) in the test on KB; 2.9 µg/mL (≈ 9.28 µM) in the test on MCF7; 3.1 µg/mL (≈ 9.92 µM) in the test with Vero; 2.7 µg/mL (≈ 8.64 µM) in the test on Plasmodium falciparum; 29.1 µg/mL (≈ 93.2 µM) in test [1].

Consider `COc1cc2c(cc1C)c(OC)cc1cc(C)c(=O)c(OC)cc12`, for which the IC50 was more than 5 µg/mL with NCI-H187; 4 µg/mL (≈ 12.3 µM) with KB; more than 5 µg/mL in the test on MCF7; more than 20 µg/mL in the test on Vero; 3.2 µg/mL (≈ 9.87 µM) with Plasmodium falciparum; more than 100 µg/mL in test [1].

For the compound `COc1cc2c(cc1C)c(OC)cc1cc(C)c(=O)cc(OC)c12`, the IC50 with NCI-H187 is more than 5 µg/mL; in the test on KB, 3.9 µg/mL (≈ 12 µM); with MCF7, more than 5 µg/mL; in the test on Vero, more than 20 µg/mL; in the test with Plasmodium falciparum, more than 20 µg/mL; in test [1], more than 100 µg/mL.

With `C[C@H]1[C@@H](O)O[C@@H]2O[C@@]3(C)CC[C@H]4[C@H](C)CC[C@@H]1[C@@]24OO3` [ARTENIMOL], in the test on Plasmodium falciparum, the IC50 came out at 0.004 µg/mL (≈ 0.0141 µM).

For the compound `Cc1cc(C(C)(C)C)c(O)c(C(C)(C)C)c1` [BUTYLATED HYDROXYTOLUENE], in test [1], the IC50 stood at 18.8 µg/mL (≈ 85.3 µM).

For the compound `COc1cccc2c1C(=O)c1c(O)c3c(c(O)c1C2=O)C[C@@](O)(C(=O)CO)C[C@@H]3O[C@H]1C[C@H](N)[C@H](O)[C@H](C)O1` [DOXORUBICIN], the IC50 amounted to 0.04 µg/mL (≈ 0.0736 µM) in the test on NCI-H187 and 0.13 µg/mL (≈ 0.239 µM) in the test on KB.

Regarding `Cc1c2ccncc2c(C)c2c1[nH]c1ccccc12` [ELLIPTECINE], the figures for the IC50 with NCI-H187, in the test with KB and in the test on Vero were 0.44 µg/mL (≈ 1.79 µM), 0.48 µg/mL (≈ 1.95 µM) and 0.48 µg/mL (≈ 1.95 µM), respectively.

As for `COC1=Cc2c(cc(OC)c3cc(C)c(OC)cc23)C(C)(C)C1=O` [TRIGONOSTEMONE], the IC50 is more than 5 µg/mL in the test on NCI-H187; more than 5 µg/mL with KB; more than 5 µg/mL with MCF7; more than 20 µg/mL with Vero; more than 20 µg/mL with Plasmodium falciparum; more than 100 µg/mL in test [1].
